Reference: ChEMBL document CHEMBL1158122, “Anti-inflammatory, anti-tumor-promoting, and cytotoxic activities of constituents of marigold (Calendula officinalis) flowers” (J Nat Prod, 2006)

Legend:
[1] = Cytotoxicity against human Raji cells assessed as cell viability at 10 molar ratio; format: cell-based; conditions: read-out: Activity
Procedure, shortened: (§1)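 Raji cells were treated with 32 pmol TPA to induce EBV early antigen activation. The test agent was added at 10, 100, 500 or 1000 mol ratio relative to TPA, and Raji cell viability was measured alongside EA activation.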

NCI-H226 = experiment: Cytotoxicity against human NCI-H226 cells after 48 hrs by SRB assay; format: functional; conditions: NCI-H226, 48 h
MOLT-4 = experiment: Cytotoxicity against human MOLT-4 cells after 48 hrs by SRB assay; format: functional; conditions: MOLT-4, 48 h
[2] = Cytotoxicity against human Raji cells assessed as cell viability at 500 molar ratio; format: cell-based; conditions: read-out: Activity; procedure, shortened: as §1
SN12C = experiment: Cytotoxicity against human SN12C cells after 48 hrs by SRB assay; format: functional
[3] = Cytotoxicity against human Raji cells assessed as cell viability at 100 molar ratio; format: cell-based; conditions: read-out: Activity; procedure, shortened: as §1
[4] = Cytotoxicity against human HCT 116 cells after 48 hrs by SRB assay; format: functional; conditions: HCT-116, 48 h
UO-31 = experiment: Cytotoxicity against human UO-31 cells after 48 hrs by SRB assay; format: functional; conditions: UO-31, 48 h
Procedure, shortened: (§2)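 Tested in the NCI panel of 60 human tumour cell lines covering lung, colon, melanoma, renal, ovarian, breast and leukaemia. At least five concentrations were run in 10-fold dilutions starting from 10^-4 M. Exposure was continuous for 48 h. Growth or viability was estimated by sulforhodamine B protein staining, and GI50 values were reported.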

BT-549 = experiment: Cytotoxicity against human BT-549 cells after 48 hrs by SRB assay; format: functional; conditions: BT-549, 48 h
[5] = Cytotoxicity against human Hs 578T cells after 48 hrs by SRB assay; format: functional
NCI/ADR-RES = experiment: Cytotoxicity against human NCI/ADR-RES cells after 48 hrs by SRB assay; format: functional
RXF 393 = experiment: Cytotoxicity against human […] cells after 48 hrs by SRB assay; format: functional; conditions: RXF 393, 48 h
OVCAR-5 = experiment: Cytotoxicity against human OVCAR5 cells after 48 hrs by SRB assay; format: functional; conditions: OVCAR-5, 48 h
[6] = Cytotoxicity against human Raji cells assessed as cell viability at 1000 molar ratio; format: cell-based; conditions: read-out: Activity; procedure, shortened: as §1
Raji = experiment: Inhibition of TPA-induced EBV-early antigen activation in human Raji cells at 1000 molar ratio relative to TPA; format: cell-based; parameters: scale not given: the % may be the effect or the level left; conditions: human gammaherpesvirus 4
Mus musculus = experiment: Antiinflammatory activity against TPA-induced ear edema in mouse; format: functional
Procedure, shortened: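 Specific-pathogen-free female ICR mice were housed five per cage at 24 ± 2 °C. Inflammation was induced on the ear with TPA at 1 µg/ear, and the test agent was applied per ear. Ear edema inhibition was expressed as ID50 in mg per ear.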

UACC-257 = experiment: Cytotoxicity against human UACC-257 cells after 48 hrs by SRB assay; format: functional; conditions: UACC-257, 48 h; procedure, shortened: as §2
A549 = experiment: Cytotoxicity against human A549 cells after 48 hrs by SRB assay; format: functional; conditions: A549, 48 h
IGROV-1 = experiment: Cytotoxicity against human IGROV1 cells after 48 hrs by SRB assay; format: functional; conditions: IGROV-1, 48 h
HOP-62 = experiment: Cytotoxicity against human HOP-62 cells after 48 hrs by SRB assay; format: functional; conditions: HOP-62, 48 h
NCI-H322M = experiment: Cytotoxicity against human NCI-H322M cells after 48 hrs by SRB assay; format: functional
HCT-15 = experiment: Cytotoxicity against human HCT-15 cells after 48 hrs by SRB assay; format: functional; conditions: HCT-15, 48 h
K562 = experiment: Cytotoxicity against human K-562 cells after 48 hrs by SRB assay; format: functional; conditions: K562, 48 h
T47D = experiment: Cytotoxicity against human T47D cells after 48 hrs by SRB assay; format: functional; procedure, shortened: as §2
SF-268 = experiment: Cytotoxicity against human SF-268 cells after 48 hrs by SRB assay; format: functional; conditions: SF-268, 48 h
Malme-3M = experiment: Cytotoxicity against human MALME-3M cells after 48 hrs by SRB assay; format: functional
MDA-MB-435 = experiment: Cytotoxicity against human MDA-MB-435 cells after 48 hrs by SRB assay; format: functional; conditions: MDA-MB-435, 48 h
[7] = Cytotoxicity against human SK MEL28 cells after 48 hrs by SRB assay; format: functional; conditions: SK-MEL-28, 48 h
NCI-H23 = experiment: Cytotoxicity against human NCI-H23 cells after 48 hrs by SRB assay; format: functional; conditions: NCI-H23, 48 h

Compound `CCCCOC(=O)[C@H]1O[C@@H](O[C@H]2CC[C@]3(C)[C@H]4CC=C5[C@@H]6CC(C)(C)CC[C@]6(C(=O)O)CC[C@@]5(C)[C@]4(C)CC[C@H]3C2(C)C)[C@H](O[C@@H]2O[C@H](CO)[C@@H](O)[C@H](O)[C@H]2O)[C@@H](O[C@@H]2O[C@H](CO)[C@H](O)[C@H](O)[C@H]2O)[C@@H]1O` has a viability at 10 molar ratio [1] of over 80%, a GI50 (NCI-H226) of 29.2 µM and a GI50 (MOLT-4) of 7.77 µM. For the same compound, the viability at 500 molar ratio [2] was over 80%, the GI50 (SN12C) was 21.8 µM and the viability at 100 molar ratio [3] was over 80%. For the same compound, the GI50 [4] was 20.6 µM, the GI50 (UO-31) was 49.2 µM and the GI50 (BT-549) was 21.5 µM. For the same compound, the GI50 [5] was 38 µM, the GI50 (NCI/ADR-RES) was 74 µM and the GI50 (RXF 393) was 58.5 µM. The GI50 (OVCAR-5) was 28.8 µM, the viability at 1000 molar ratio [6] was 70% and the Activity (Raji) was 11%. The ID50 (Mus musculus) was 0.06 mg, the GI50 (UACC-257) was 26.2 µM and the GI50 (A549) was 34.1 µM. The GI50 (IGROV-1) was over 100 µM, the GI50 (HOP-62) was 19.4 µM and the GI50 (NCI-H322M) was 19 µM. For the same compound, the GI50 (HCT-15) was 20.9 µM, the GI50 (K562) was 23.2 µM and the GI50 (T47D) was 48 µM. It also gave a GI50 (SF-268) of 27.7 µM, a GI50 (Malme-3M) of 17.8 µM and a GI50 (MDA-MB-435) of 30.6 µM. The GI50 [7] was 26.7 µM and the GI50 (NCI-H23) was 22.8 µM.
